Results on 30 molecules are retold here after PubChem BioAssay.

Test [1] in a line: nonspecific flux increase, KCNQ1-free cells – parental CHO cells, counter-screen for KCNQ1 potentiator project (AID 493006;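 active = duplicate-averaged activation above buffer control mean plus 5 SD of those controls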;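 as to activation: fluorescence ratio of max minus min over baseline after K+ and Tl+ depolarization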). As to conditions: parental CHO-K1 cells, FluxOR thallium flux, at 10 µM; hits give high values. In short, it runs like this: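 Material: untransfected host CHO-K1 cells with FluxOR thallium dye. Timing: overnight 37 °C plating, 90 min RT dye, 20 min compound. Detection: kinetic FluxOR fluorescence, 10 s baseline, 110 s after stimulus. Read-out basis: max-minus-min fluorescence over baseline, percent of buffer-to-R-L3 span. Replicates: duplicate wells per compound, percent values averaged.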
(In general: Counterscreens check selectivity or assay interference.)

Test [2] addresses Potassium voltage-gated channel subfamily KQT member 1 (Homo sapiens) (UniProt P51787). Kind of test: enhancement of KCNQ1 channel thallium flux – FluxOR thallium flux, CHO cells, duplicates, confirmation (AID 493007;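 active = potentiation averaged over duplicate wells exceeding buffer-only control mean by more than 3 SD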;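 as to outcome: cells depolarized by a potassium plus thallium sulfate stimulus after compound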). As to conditions: KCNQ1 cell line, FluxOR thallium flux fluorescence, at 10 µM; hits give high values, % of reference activator effect, buffer zero. In short, it runs like this:
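Test system – KCNQ1-expressing CHO cell line · Incubation – FluxOR dye loading 90 min, compound exposure 20 min, room temperature · Detection – FluxOR Tl+ flux fluorescence, 10 s baseline plus 110 s recording · Controls – buffer-only wells as 0% and R-L3 activator as 100%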

Test [3] deals with Potassium voltage-gated channel subfamily KQT member 2 (Rattus norvegicus) (UniProt O88943). Kind of test: KCNQ2 thallium flux enhancement – KCNQ2-CHO-K1 cells, selectivity assay for KCNQ1 potentiator project (AID 493009).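 Also: assay conditions were tuned for KCNQ1 rather than KCNQ2 modulators; signal is max minus min fluorescence divided by baseline after thallium stimulus.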 The conditions noted are these: FluxOR thallium flux fluorescence, at 10 µM; hits give high values, scaled: buffer 0, activator control 100.
Sequence of Potassium voltage-gated channel subfamily KQT member 2 (Rattus norvegicus) (O88943 whole entry, looked up): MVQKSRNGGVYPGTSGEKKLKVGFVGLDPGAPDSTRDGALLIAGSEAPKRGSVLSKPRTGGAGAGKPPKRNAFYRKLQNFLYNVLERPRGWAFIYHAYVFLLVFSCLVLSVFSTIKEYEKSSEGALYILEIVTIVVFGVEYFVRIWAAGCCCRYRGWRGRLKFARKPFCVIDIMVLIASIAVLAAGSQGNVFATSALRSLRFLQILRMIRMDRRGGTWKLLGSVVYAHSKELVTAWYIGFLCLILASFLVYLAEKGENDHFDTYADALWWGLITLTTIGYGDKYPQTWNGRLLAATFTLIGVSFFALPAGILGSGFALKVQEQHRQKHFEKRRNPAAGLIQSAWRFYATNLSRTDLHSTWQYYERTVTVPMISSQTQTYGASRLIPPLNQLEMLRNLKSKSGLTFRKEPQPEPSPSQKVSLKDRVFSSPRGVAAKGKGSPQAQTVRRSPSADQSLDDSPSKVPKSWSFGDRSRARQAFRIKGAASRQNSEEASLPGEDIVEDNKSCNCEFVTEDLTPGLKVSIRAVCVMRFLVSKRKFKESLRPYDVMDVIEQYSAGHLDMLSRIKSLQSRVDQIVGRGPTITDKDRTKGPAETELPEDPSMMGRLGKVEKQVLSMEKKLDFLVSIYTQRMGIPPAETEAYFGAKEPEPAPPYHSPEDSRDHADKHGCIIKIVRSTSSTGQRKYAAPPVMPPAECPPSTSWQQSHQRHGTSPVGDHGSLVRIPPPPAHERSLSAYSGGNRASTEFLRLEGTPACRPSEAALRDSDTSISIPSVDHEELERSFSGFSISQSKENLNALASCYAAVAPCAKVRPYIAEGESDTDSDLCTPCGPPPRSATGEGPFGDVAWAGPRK
Test [4] has as its target Potassium voltage-gated channel subfamily KQT member 1 (Homo sapiens) (UniProt P51787). Kind of test: KCNQ1 activators by electrophysiology – IonWorks patch clamp, KCNQ1-CHO cells, orthogonal assay for KCNQ1 potentiator project, confirmation (AID 493184;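 active = current rise at least 3 SD above the untreated control mean in each of two repeat wells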). The conditions noted are these: automated patch clamp current, at 10 µM; hits give high values. In short, it runs like this:
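Read-out: Percent current increase versus pre-compound level | Assay system: CHO cells carrying KCNQ1 | Measured by: Automated perforated-patch electrophysiology | Medium: External bath solution at pH 7.4 | Dosing: One dose, 10 µM final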
(In general: In patch-clamp work, channel activity is measured electrically.)

Molecules are shown by their SMILES. Active and inactive are the calls of the source.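 The calls were made as follows, unless noted: active = mean duplicate potentiation above the buffer control mean plus 5 SD of buffer wells; inactive = the rest.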

Sequence of Potassium voltage-gated channel subfamily KQT member 1 (Homo sapiens) (P51787 whole entry, looked up): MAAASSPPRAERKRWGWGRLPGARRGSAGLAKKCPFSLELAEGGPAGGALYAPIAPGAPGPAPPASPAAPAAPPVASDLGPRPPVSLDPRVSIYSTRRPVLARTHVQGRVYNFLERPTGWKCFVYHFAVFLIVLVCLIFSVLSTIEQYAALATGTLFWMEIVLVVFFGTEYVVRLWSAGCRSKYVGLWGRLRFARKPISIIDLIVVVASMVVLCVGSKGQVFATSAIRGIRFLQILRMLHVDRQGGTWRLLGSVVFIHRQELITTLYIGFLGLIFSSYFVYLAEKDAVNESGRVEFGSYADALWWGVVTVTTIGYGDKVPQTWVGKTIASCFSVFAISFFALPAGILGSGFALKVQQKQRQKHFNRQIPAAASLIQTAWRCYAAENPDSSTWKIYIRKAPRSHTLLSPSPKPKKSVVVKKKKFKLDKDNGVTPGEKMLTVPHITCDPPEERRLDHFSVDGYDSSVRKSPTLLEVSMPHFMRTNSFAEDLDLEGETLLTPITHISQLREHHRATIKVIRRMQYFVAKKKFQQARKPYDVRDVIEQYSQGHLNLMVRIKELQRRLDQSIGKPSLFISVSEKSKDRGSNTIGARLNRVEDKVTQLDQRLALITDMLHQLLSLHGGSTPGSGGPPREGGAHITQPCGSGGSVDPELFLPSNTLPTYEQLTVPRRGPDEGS

With `CC(C)CCn1c(=S)[nH]c2ncccc2c1=O`, the activation in test [1] is 152% (active). The outcome in test [2], in test [3] and in test [4] was inactive.
With `O=C1NC(=S)S/C1=C\c1ccc2ccccc2c1`, the activation in test [1] is 234% (active). For the same molecule, the potentiation was 82% (active) in test [2] and 218% (active) in test [3]. In test [4], the result was inactive.
Turning to `CC(C)(C)c1cc(-c2csc(Nc3ccccc3)[n+]2Cc2ccc(C(=O)O)cc2)cc(C(C)(C)C)c1O`, the activation in test [1] was 327% (active). Further, the potentiation in test [2] is 54.5% (active); in test [3], 198% (active). Besides, the result in test [4] was inactive.
Turning to `Cc1ccc2c(c1)C1CN(C)CCC1N2C(=S)NC(=O)c1ccc(Cl)cc1Cl` (stereo not given), the activation in test [1] was 194% (active). Moreover, the potentiation in test [2] is 50% (active); in test [3], 217% (active). The result in test [4] was inactive.
As to `COc1ccc(CCNC(=O)c2ccc(N(C)S(=O)(=O)c3ccc(C)cc3)cc2)cc1OC`, the outcome in test [1], in test [2], in test [3] and in test [4] was inactive.
`CCOC(=O)c1sc(NC(=O)c2ccncc2)nc1C`: the activation in test [1] is 161% (active). Further, the potentiation in test [2] is 54% (active); in test [3] it was 166% (active). Further, the outcome in test [4] was inactive.
For the molecule `O=C(NC(=S)N1CCN(Cc2ccc3c(c2)OCO3)CC1)c1ccc(Cl)cc1`, in test [1], the activation was 260% (active). For the same molecule, the potentiation in test [2] is 86% (active); in test [3], 298% (active). Moreover, the outcome in test [4] was inactive.
Consider `CCCc1ccc2oc(C(=O)N(C)CCn3ccnc3C)c(C)c2c1`, for which the result in test [1], in test [2], in test [3] and in test [4] was inactive.
Regarding `Cc1ccc(/C=N/Nc2nc(C(C)(C)C)cs2)o1`, the result in test [1], in test [2], in test [3] and in test [4] was inactive.
For `COc1cccc(C(=O)NNC(=O)C(=O)Nc2ccc(OC)cc2OC)c1`, the activation in test [1] is 178% (active). Besides, the potentiation in test [2] was 41% (active); in test [3] it was 202% (active). Besides, in test [4], the outcome was inactive.
The matching figures for `O=c1c2cccnc2[nH]c(=S)n1CCC1=CCCCC1`: 258% (active), 64% (active), 229% (active) and “inactive”.
In the case of `Cc1cccc(NC(=O)C(=O)NNC(=O)c2ccc(C(C)(C)C)cc2)c1`, in test [1], the activation was 485% (active). Moreover, the potentiation in test [2] was 179% (active); in test [3], 483% (active). Besides, the result in test [4] was inactive.
As to `O=C(CCC(=O)c1ccc(F)cc1)Nc1cc(Cl)cc(Cl)c1`, the outcome in test [1], in test [2], in test [3] and in test [4] was inactive.
On to `N#Cc1ccccc1Oc1ccccc1C=O`, for which the activation in test [1] was 143% (active). Moreover, the potentiation in test [2] is 39.5% (active); in test [3], 160% (active). In test [4], the result was inactive.
In the same order, the values of `Cc1ccc(-c2csc3nc[nH]c(=S)c23)cc1` are 308% (active), 124% (active), 300% (active) and “inactive”.
Take `O=C(CN1C2=NCCCN2c2ccccc21)c1ccc2c(c1)OCO2`: the result in test [1], in test [2], in test [3] and in test [4] was inactive.
On to `O=c1c2cc(NC(=S)NCCCN3CCC(Cc4ccccc4)CC3)ccc2nc2n1CCCCC2`, for which the result in test [1], in test [2], in test [3] and in test [4] was inactive.
`Clc1ccc(-c2csc(N3CCc4ccccc4C3)n2)cc1`: the result in test [1], in test [2], in test [3] and in test [4] was inactive.
Turning to `C=CCn1c(=S)[nH]c2nc3c(cc2c1=O)CCCC3`, the result in test [1] and in test [4] was inactive. Besides, the potentiation in test [2] was 34% (active); in test [3] it was 152% (active).
Consider `Cc1cc(C)n(CCNS(=O)(=O)c2ccccc2)n1`, for which the outcome in test [1], in test [2], in test [3] and in test [4] was inactive.
As to `COc1cccc(C(=O)NNC(=O)C(=O)Nc2cccc3ccccc23)c1`, the activation in test [1] was 218% (active). For the same molecule, the potentiation is 51.5% (active) in test [2] and 228% (active) in test [3]. In addition, in test [4], the outcome was inactive.
`CC(C)(C)c1cc(C(=O)NNC(=O)c2ccc(C(F)(F)F)cc2)no1`: the outcome in test [1] and in test [4] was inactive. Further, the figures for the potentiation in test [2] and in test [3] were 32% (active) and 161% (active), respectively.
Regarding `COC(=O)c1ccccc1NC(=S)NC(NC(=O)c1ccco1)C(Cl)(Cl)Cl` (stereo not given), the activation in test [1] was 138% (active). Further, the potentiation was 54% (active) in test [2] and 232% (active) in test [3]. In addition, the result in test [4] was inactive.
Consider `O=C(c1ccc(S(=O)(=O)N2CCCC2)cc1)N1CCN(c2cccc(Cl)c2)CC1`, for which the result in test [1], in test [2], in test [3] and in test [4] was inactive.
For the molecule `CC(=O)SCC(=O)N=c1sc2cc(F)ccc2n1C`, the result in test [1], in test [2], in test [3] and in test [4] was inactive.
`COC(=O)C1C(=O)c2c([nH]c(C(=O)OCCSC)c2C)CC1C` (stereo not given): the result in test [1], in test [2], in test [3] and in test [4] was inactive.
As to `Oc1c(Br)cc(Br)cc1C=Nc1cccc2ncccc12`, the activation in test [1] is 166% (active). The outcome in test [2], in test [3] and in test [4] was inactive.
Consider `Cc1nc2ccccc2c(N)c1C(=O)/C=C/c1ccccc1`, for which the outcome in test [1], in test [2], in test [3] and in test [4] was inactive.
With `Cc1ccc(C)c(SCC(=O)NC(=O)Nc2ccc3c(c2)OCCO3)c1`, the result in test [1], in test [2], in test [3] and in test [4] was inactive.
As to `CC(C)(C)NCC(O)COc1ccccc1C(C)(C)C` (stereo not given), the result in test [1], in test [2], in test [3] and in test [4] was inactive.
